According to ChEMBL document CHEMBL1143610, “Applying linear interaction energy method for rational design of noncompetitive allosteric inhibitors of the sarco- and endoplasmic reticulum calcium-ATPase” (J Med Chem, 2005):

Biological target: T1, Sarcoplasmic/endoplasmic reticulum calcium ATPase 1 (Homo sapiens, UniProt O14983)
Test: Inhibitory potency against sarco- endoplasmic reticulum calcium-ATPase in relative to thapsigargin
Target sequence in this assay (O14983 whole entry, looked up): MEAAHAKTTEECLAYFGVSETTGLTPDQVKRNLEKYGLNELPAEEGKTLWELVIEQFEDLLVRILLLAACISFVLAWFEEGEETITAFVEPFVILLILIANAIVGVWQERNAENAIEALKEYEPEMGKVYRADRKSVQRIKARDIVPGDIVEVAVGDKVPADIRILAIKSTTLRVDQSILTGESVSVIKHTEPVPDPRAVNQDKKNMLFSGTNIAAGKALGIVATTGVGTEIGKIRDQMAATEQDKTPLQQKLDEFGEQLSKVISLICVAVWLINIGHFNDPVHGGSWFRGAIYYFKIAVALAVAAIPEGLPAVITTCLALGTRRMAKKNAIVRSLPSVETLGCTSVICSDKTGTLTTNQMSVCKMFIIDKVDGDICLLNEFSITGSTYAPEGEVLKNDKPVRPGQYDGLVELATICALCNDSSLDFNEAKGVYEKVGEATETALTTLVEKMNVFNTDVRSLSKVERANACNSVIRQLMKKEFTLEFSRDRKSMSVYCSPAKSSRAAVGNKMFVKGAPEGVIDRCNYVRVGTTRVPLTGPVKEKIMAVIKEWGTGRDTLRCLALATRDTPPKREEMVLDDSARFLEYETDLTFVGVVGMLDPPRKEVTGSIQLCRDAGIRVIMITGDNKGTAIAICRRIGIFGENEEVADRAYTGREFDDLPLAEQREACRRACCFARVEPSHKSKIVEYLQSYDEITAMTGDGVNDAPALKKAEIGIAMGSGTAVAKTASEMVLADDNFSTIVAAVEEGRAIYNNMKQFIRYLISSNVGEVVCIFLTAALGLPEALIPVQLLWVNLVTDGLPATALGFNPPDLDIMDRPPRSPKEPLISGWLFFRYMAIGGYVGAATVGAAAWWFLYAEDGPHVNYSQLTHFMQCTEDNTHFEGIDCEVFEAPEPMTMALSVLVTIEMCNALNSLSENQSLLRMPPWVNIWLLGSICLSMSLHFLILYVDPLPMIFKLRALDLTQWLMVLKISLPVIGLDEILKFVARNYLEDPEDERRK

SMILES | RIC50
CCCCCCCC(=O)O[C@H]1[C@H]2C(=C(C)[C@@H]1OC(=O)CCCCCCC)[C@@H]1OC(=O)[C@@](C)(O)[C@@]1(O)[C@@H](OC(=O)CCC)C[C@]2(C)OC(C)=O | 0.09
C/C=C(/C)C(=O)O[C@H]1C(C)=C2[C@H]([C@@H]1OC(=O)CCCCC)[C@@](C)(O)C[C@H](OC(=O)CCC)[C@@]1(O)[C@H]2O[C@H]2OC(C)(C)O[C@]21C | 0.002
C/C=C(/C)C(=O)O[C@H]1C(C)=C2[C@H]([C@@H]1OC(=O)CCCCCCC)[C@@](C)(OC(C)=O)C[C@H](OC(=O)CCC(=O)Nc1ccc(C)c(N)c1)[C@@]1(O)[C@H]2O[C@H](O)[C@@]1(C)O | 0.003
CCCCCCCCO[C@@H]1C(C)=C2[C@H]([C@@H]1OC(=O)CCCCCCC)[C@@](C)(OC(C)=O)C[C@H](OC(=O)CCC)[C@@]1(O)[C@H]2OC(=O)[C@@]1(C)O | 0.002
C/C=C(\C)C(=O)O[C@H]1C(C)=C2[C@H]([C@@H]1OC(=O)CCCCCCC)[C@@](C)(O)C[C@H](OC(=O)CCC)[C@@]1(O)[C@H]2OC(=O)[C@@]1(C)O | 0.02
C/C=C(/C)C(=O)O[C@H]1C(C)=C2[C@H]([C@@H]1O)[C@@](C)(O)C[C@H](OC(=O)CCC)[C@@]1(O)[C@H]2O[C@H]2OC(C)(C)O[C@]21C | 0.0002
C/C=C(/C)C(=O)O[C@H]1C(C)=C2[C@H]([C@@H]1OC(=O)CCCCCCC)[C@@](C)(OC(C)=O)C[C@H](OC(=O)CCCCCCCCCCN)[C@@]1(O)[C@H]2O[C@H](O)[C@@]1(C)O | 0.333
C/C=C(/C)C(=O)O[C@H]1C(C)=C2[C@H]([C@@H]1OC(=O)CCCCCCC)[C@@](C)(OC(C)=O)C[C@H](OC(=O)CCCCCCCCCCCNC(=O)[C@@H](N)CO)[C@@]1(O)[C@H]2O[C@H](O)[C@@]1(C)O | 1.25
C/C=C(/C)C(=O)O[C@H]1C(C)=C2[C@H]([C@@H]1OC(=O)CCCCC)[C@@](C)(OC(C)=O)C[C@H](OC(=O)CCC)[C@@]1(O)[C@H]2OC(=O)[C@@]1(C)O | 0.98
C/C=C(/C)C(=O)O[C@H]1C(C)=C2[C@H]([C@@H]1OC(=O)CCCCCCC)[C@@](C)(OC(C)=O)C[C@H](OC(=O)CCCc1ccc(N)cc1)[C@@]1(O)[C@H]2O[C@H](O)[C@@]1(C)O | 0.6
C/C=C(\C)C(=O)O[C@H]1C(C)=C2[C@H]([C@@H]1OC(=O)CCCCCCC)[C@@](C)(OC(C)=O)C[C@H](OC(=O)CCC)[C@@]1(OC(C)=O)[C@H]2OC(=O)[C@@]1(C)OC(C)=O | 0.07
C/C=C(/C)C(=O)O[C@H]1C(C)=C2[C@H]([C@@H]1OC(=O)CCCCCCC)[C@@](C)(OC(C)=O)C[C@H](OC(=O)CCCCCCCN)[C@@]1(O)[C@H]2O[C@H](O)[C@@]1(C)O | 0.059
C/C=C(/C)C(=O)O[C@H]1C(C)=C2[C@H]([C@@H]1OC(=O)CCCCC)[C@@](C)(OC(C)=O)C[C@H](OC(=O)CCC)[C@@]1(O)[C@H]2O[C@H]2O[C@H](OCC)O[C@]21C | 0.4
C/C=C(/C)C(=O)O[C@H]1C(C)=C2[C@H]([C@@H]1OC(=O)CCCCCCC)[C@@](C)(OC(C)=O)C[C@H](OC(=O)c1ccc(N)cc1)[C@@]1(O)[C@H]2O[C@H](O)[C@@]1(C)O | 0.59
C/C=C(\C)C(=O)O[C@H]1C(C)=C2[C@H]([C@@H]1OC(=O)CCCCCCC)[C@@](C)(OC(C)=O)C[C@H](OC(=O)CCC)[C@@]1(O)[C@H]2OC(=O)[C@@]1(C)OC(C)=O | 0.4
C/C=C(/C)C(=O)O[C@H]1C(C)=C2[C@H]([C@@H]1OC(=O)CCCCC)[C@@](C)(OC(C)=O)C[C@H](OC(=O)CCC)[C@@]1(O)[C@H]2O[C@@H](OCC)[C@@]1(C)O | 0.52
C/C=C(/C)C(=O)O[C@H]1C(C)=C2[C@H]([C@@H]1OC(=O)CCCCCCC)[C@@](C)(OC(C)=O)C[C@H](OC(=O)CCCCCNC(=O)[C@@H](N)CC(C)C)[C@@]1(O)[C@H]2O[C@H](O)[C@@]1(C)O | 0.004
C/C=C(/C)C(=O)O[C@H]1C(C)=C2[C@H]([C@@H]1OC(=O)CCCCC)[C@@](C)(OC(C)=O)C[C@H](OC(=O)CCC)[C@@]1(O)[C@H]2O[C@H](OCC)[C@@]1(C)O | 0.85
C/C=C(/C)C(=O)O[C@H]1C(C)=C2[C@H]([C@@H]1OC(=O)CCCCCCC)[C@@](C)(OC(C)=O)C[C@H](OC(=O)CCCCCCN)[C@@]1(O)[C@H]2O[C@H](O)[C@@]1(C)O | 0.011

SMILES | RIC50
C/C=C(/C)C(=O)O[C@H]1C(C)=C2[C@H]([C@@H]1OC(=O)CCCCCCC)[C@@](C)(OC(C)=O)C[C@H](OC(=O)CCCCCCCCCCCNC(=O)[C@@H](N)CC(C)C)[C@@]1(O)[C@H]2O[C@H](O)[C@@]1(C)O | 0.294
C/C=C(/C)C(=O)O[C@H]1C(C)=C2[C@H]([C@@H]1OC(=O)CCCCCCC)[C@@](C)(OC(C)=O)C[C@H](OC(=O)CCc1ccc(NC(=O)OC(C)(C)C)cc1)[C@@]1(O)[C@H]2O[C@H](O)[C@@]1(C)O | 0.52
C/C=C(/C)C(=O)O[C@H]1C(C)=C2[C@H]([C@@H]1OC(=O)CCCCCCC)[C@@](C)(O)C[C@H](OC(=O)CCCCCCC)[C@@]1(O)[C@H]2OC(O)[C@@]1(C)O (stereo not given in full) | 0.08
C/C=C(\C)C(=O)O[C@H]1C(C)=C2[C@H]([C@@H]1OC(=O)CCCCCCC)[C@@](C)(OC(C)=O)C[C@H](OC(=O)CCC)[C@@]1(OC(C)=O)[C@H]2OC(=O)[C@@]1(C)O | 0.36
C/C=C(/C)C(=O)O[C@H]1C(C)=C2[C@H]([C@@H]1OC(=O)CCCCCCC)[C@@](C)(OC(C)=O)C[C@H](OC(=O)CCc1ccc(N)cc1)[C@@]1(O)[C@H]2O[C@H](O)[C@@]1(C)O | 0.68
C/C=C(/C)C(=O)O[C@H]1C(C)=C2[C@H]([C@@H]1OC(=O)CCCCC)[C@@](C)(OC(C)=O)C[C@H](OC(=O)CCC)[C@@]1(O)[C@H]2O[C@H]2OCO[C@]21C | 0.06
C/C=C(/C)C(=O)O[C@H]1C(C)=C2[C@H]([C@@H]1OC(=O)CCCCCCC)[C@@](C)(OC(C)=O)C[C@H](OC(=O)CCC)[C@@]1(O)[C@H]2O[C@H]2O[C@]21C | 0.186
C/C=C(/C)C(=O)O[C@H]1C(C)=C2[C@H]([C@@H]1OC(=O)CCCCCCC)[C@@](C)(OC(C)=O)C[C@H](OC(=O)CCCCCCCCCCCNC(=O)[C@H](C)N)[C@@]1(O)[C@H]2O[C@H](O)[C@@]1(C)O | 0.833
C/C=C(/C)C(=O)O[C@H]1C(C)=C2[C@H]([C@@H]1OC(=O)CCCCCCC)[C@@](C)(OC(C)=O)C[C@H](OC(=O)/C=C/c1ccc(NC(=O)OC(C)(C)C)cc1)[C@@]1(O)[C@H]2O[C@H](O)[C@@]1(C)O | 0.54
C/C=C(/C)C(=O)O[C@H]1C(C)=C2[C@H]([C@@H]1OC(=O)CCCCCCC)[C@@](C)(OC(C)=O)C[C@H](OC(=O)CCC)[C@@]1(O)[C@H]2OC(=O)[C@@]1(C)O (stereo in doubt; form 2) | 0.67
C/C=C(/C)C(=O)O[C@H]1C(C)=C2[C@H]([C@@H]1OC(=O)CCCCCCC)[C@@](C)(OC(C)=O)C[C@H](OC(=O)CCCCCN)[C@@]1(O)[C@H]2O[C@H](O)[C@@]1(C)O | 0.01
C/C=C(/C)C(=O)O[C@H]1C(C)=C2[C@H]([C@@H]1OC(=O)CCCCCCC)[C@@](C)(OC(C)=O)C[C@@H](OC(=O)CCC)[C@@]1(O)[C@H]2OC(=O)[C@@]1(C)O | 0.0003
C/C=C(/C)C(=O)O[C@H]1C(C)=C2[C@H]([C@@H]1OC(=O)CCCCCCC)[C@@](C)(OC(C)=O)C[C@H](OC(=O)/C=C/c1ccc(N)cc1)[C@@]1(O)[C@H]2O[C@H](O)[C@@]1(C)O | 0.59
C/C=C(/C)C(=O)O[C@H]1C(C)=C2[C@H]([C@@H]1OC(=O)CCCCCCC)[C@@](C)(OC(C)=O)C[C@H](O)[C@@]1(O)[C@H]2O[C@H](O)[C@@]1(C)O | 0.19
C/C=C(/C)C(=O)O[C@H]1C(C)=C2[C@H]([C@@H]1OC(=O)CCCCCCC)[C@@](C)(OC(C)=O)C[C@H](OC(=O)CCCCCCCCCCCN)[C@@]1(O)[C@H]2O[C@H](O)[C@@]1(C)O | 0.384
CCCCCCCC(=O)O[C@@H]1C(=O)C(C)=C2[C@H]1[C@@](C)(OC(C)=O)C[C@H](OC(=O)CCC)[C@@]1(O)[C@H]2OC(=O)[C@@]1(C)O | 0.015
C/C=C(/C)C(=O)O[C@H]1C(C)=C2[C@H]([C@@H]1OC(=O)CCCCC)[C@@](C)(OC(C)=O)C[C@H](OC(=O)CCC)[C@@]1(O)[C@H]2O[C@H]2O[C@@H](OCC)O[C@]21C | 0.02
C/C=C(/C)C(=O)O[C@H]1C(C)=C2[C@H]([C@@H]1OC(=O)CCCCCCC)[C@@](C)(OC(C)=O)C[C@H](OC(=O)CCCCCC(=O)Nc1ccc(C)c(N)c1)[C@@]1(O)[C@H]2O[C@H](O)[C@@]1(C)O | 0.22
C/C=C(/C)C(=O)O[C@H]1C(C)=C2[C@H]([C@@H]1OC(=O)CCCCCCC)[C@@](C)(OC(C)=O)C[C@H](OC(=O)CCC)[C@@]1(O)[C@H]2OC(=O)[C@@]1(C)O (stereo in doubt; form 1) | 1

Biological target: T1, Sarcoplasmic/endoplasmic reticulum calcium ATPase 1
Test: Inhibitory potency against sarco- endoplasmic reticulum calcium-ATPase in relative to thapsigargin (Experimental)
Target sequence in this assay (O14983 whole entry, looked up): as above

SMILES | RIC50
CCCCCCCC(=O)O[C@@H]1C(=O)C(C)=C2[C@H]1[C@@](C)(OC(C)=O)C[C@H](OC(=O)CCCCCCCCCCCNC(=O)CCC(N)C(=O)O)[C@@]1(O)[C@H]2OC(=O)[C@@]1(C)O (stereo not given in full) | 0.83
CCCCCCCC(=O)O[C@@H]1C(=O)C(C)=C2[C@H]1[C@@](C)(OC(C)=O)C[C@H](OC(=O)CCC(=O)Nc1ccc(C)c(N)c1)[C@@]1(O)[C@H]2OC(=O)[C@@]1(C)O | 0.004
CCCCCCCC(=O)O[C@@H]1C(=O)C(C)=C2[C@H]1[C@@](C)(OC(C)=O)C[C@H](OC(=O)CCCC(=O)O)[C@@]1(O)[C@H]2OC(=O)[C@@]1(C)O | 0.02
CCCCCCCC(=O)O[C@@H]1C(=O)C(C)=C2[C@H]1[C@@](C)(OC(C)=O)C[C@H](OC(=O)CCCCCCCCCCC(=O)O)[C@@]1(O)[C@H]2OC(=O)[C@@]1(C)O | 0.25

Biological target: T1, Sarcoplasmic/endoplasmic reticulum calcium ATPase 1
Test: Inhibitory potency against sarco- endoplasmic reticulum calcium-ATPase in relative to thapsigargin by using SGB-LIE method
Method in brief: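 SGB-LIE computation with a surface generalized Born continuum solvent. SERCA coordinates came from one TG-bound monomer of PDB 1IWO, truncated to the transmembrane domain, lumen and the near-membrane cytoplasmic part. Histidine protonation was set to favour H-bonds. Ligands were superimposed on bound TG, with O-8 side chains in the hydrophobic channel. Vacuum minimisation held protein atoms fixed except nonpolar H. LIE parameters were fitted to experimental data for 20 training analogues.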
Target sequence in this assay (O14983 whole entry, looked up): as above

SMILES | RIC50
CCCCCCCC(=O)O[C@@H]1C(=O)C(C)=C2[C@H]1[C@@](C)(OC(C)=O)C[C@H](OC(=O)CCCCCCCCCCCNC(=O)CCC(N)C(=O)O)[C@@]1(O)[C@H]2OC(=O)[C@@]1(C)O (stereo not given in full) | 5
CCCCCCCC(=O)O[C@@H]1C(=O)C(C)=C2[C@H]1[C@@](C)(OC(C)=O)C[C@H](OC(=O)CCC(=O)Nc1ccc(C)c(N)c1)[C@@]1(O)[C@H]2OC(=O)[C@@]1(C)O | 0.0006
CCCCCCCC(=O)O[C@@H]1C(=O)C(C)=C2[C@H]1[C@@](C)(OC(C)=O)C[C@H](OC(=O)CCCC(=O)O)[C@@]1(O)[C@H]2OC(=O)[C@@]1(C)O | 0.31
CCCCCCCC(=O)O[C@@H]1C(=O)C(C)=C2[C@H]1[C@@](C)(OC(C)=O)C[C@H](OC(=O)CCCCCCCCCCC(=O)O)[C@@]1(O)[C@H]2OC(=O)[C@@]1(C)O | 2.08

Biological target: T1, Sarcoplasmic/endoplasmic reticulum calcium ATPase 1
Test: Inhibitory activity against sarco- endoplasmic reticulum calcium-ATPase
Target sequence in this assay (O14983 whole entry): as the sequence (O14983 whole entry, looked up) above

SMILES | IC50
CCCCCCCC(=O)O[C@@H]1C(=O)C(C)=C2[C@H]1[C@@](C)(OC(C)=O)C[C@H](OC(=O)CCCCCCCCCCCNC(=O)CCC(N)C(=O)O)[C@@]1(O)[C@H]2OC(=O)[C@@]1(C)O (stereo not given in full) | 0.0012 µM
CCCCCCCC(=O)O[C@@H]1C(=O)C(C)=C2[C@H]1[C@@](C)(OC(C)=O)C[C@H](OC(=O)CCC(=O)Nc1ccc(C)c(N)c1)[C@@]1(O)[C@H]2OC(=O)[C@@]1(C)O | 9.04 µM
CCCCCCCC(=O)O[C@@H]1C(=O)C(C)=C2[C@H]1[C@@](C)(OC(C)=O)C[C@H](OC(=O)CCCC(=O)O)[C@@]1(O)[C@H]2OC(=O)[C@@]1(C)O | 0.0198 µM
CCCCCCCC(=O)O[C@@H]1C(=O)C(C)=C2[C@H]1[C@@](C)(OC(C)=O)C[C@H](OC(=O)CCCCCCCCCCC(=O)O)[C@@]1(O)[C@H]2OC(=O)[C@@]1(C)O | 0.00208 µM
